Results taken from ChEMBL document CHEMBL4190366, “Discovery and synthesis of novel Wogonin derivatives with potent antitumor activity in vitro” (Eur J Med Chem, 2017).

Experiments:
A549 = assay: Cytotoxicity in human A549 cells assessed as reduction in cell viability incubated for 72 hrs by MTT assay; conditions: A549, 72 h
B16 = assay: Cytotoxicity in mouse B16 cells assessed as reduction in cell viability incubated for 72 hrs by MTT assay; assay type: functional, cell-based; conditions: B16, 72 h
How it was run: (§1)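 Cells pre-incubated 24 h at 37 °C, 5% CO2, then exposed to a range of compound concentrations for 72 h. Viability read as mitochondrial MTT-to-formazan conversion, absorbance at 570 nm.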

HepG2 = assay: Cytotoxicity in human HepG2 cells assessed as reduction in cell viability incubated for 72 hrs by MTT assay; assay type: functional, cell-based; conditions: HepG2, 72 h; how it was run: as §1
MCF7 = assay: Cytotoxicity in human MCF7 cells assessed as reduction in cell viability incubated for 72 hrs by MTT assay; assay type: functional, cell-based; conditions: MCF7, 72 h; how it was run: as §1

| SMILES | IC50 (A549) | IC50 (B16) | IC50 (HepG2) | IC50 (MCF7) |
| --- | --- | --- | --- | --- |
| COc1c(O)cc(O)c2c(=O)cc(-c3ccccc3)oc12 [WOGONIN] | 20.1 µM | 26.4 µM | 19.5 µM | 28 µM |
| O=c1cc(-c2ccccc2)oc2c(OCCCN3CCCC3)c(OCc3ccccc3)cc(O)c12 | 4.72 µM | 7.98 µM | 2.66 µM | 2.23 µM |
| COc1c(OCCCCN2CCN(C)CC2)cc(O)c2c(=O)cc(-c3ccc(Br)cc3)oc12 | 2.13 µM | 4.33 µM | 2.32 µM | 3.21 µM |
| O=c1cc(-c2ccccc2)oc2c(OCCN(CCO)CCO)c(OCc3ccccc3)cc(O)c12 | 6.4 µM | 3.69 µM | 3.17 µM | 6.07 µM |
| CN1CCN(CCCCOc2c(OCc3cccs3)cc(O)c3c(=O)cc(-c4ccccc4)oc23)CC1 | 2.1 µM | 2.12 µM | 4.56 µM | 3.18 µM |
| CN(C)CCCCOc1c(OCc2ccccc2)cc(O)c2c(=O)cc(-c3ccccc3)oc12 | 1.09 µM | 3.22 µM | 2.09 µM | 3.21 µM |
| O=c1cc(-c2ccccc2)oc2c(OCCCCN3CCCC3)c(OCc3ccccc3)cc(O)c12 | 1.1 µM | 3.21 µM | 4.66 µM | 1.89 µM |
| O=c1cc(-c2ccccc2)oc2c(OCCCCN3CCOCC3)c(OCc3ccccc3)cc(O)c12 | 6.6 µM | 5.41 µM | 3.29 µM | 9.9 µM |
| O=c1cc(-c2ccccc2)oc2c(OCCCN(CCO)CCO)c(OCc3ccccc3)cc(O)c12 | 3.15 µM | 6.89 µM | 3.55 µM | 4.23 µM |
| CCN(CC)CCCOc1c(OCc2ccccc2)cc(O)c2c(=O)cc(-c3ccccc3)oc12 | 3.62 µM | 4.9 µM | 3.01 µM | 3.21 µM |
| COc1c(OCCCCN2CCN(C)CC2)cc(O)c2c(=O)cc(-c3ccc(C)cc3)oc12 | 3.81 µM | 5.43 µM | 1 µM | 4.02 µM |
| O=c1cc(-c2ccccc2)oc2c(OCCCN3CCOCC3)c(OCc3ccccc3)cc(O)c12 | 8.91 µM | 10 µM | 2.43 µM | 8.72 µM |
| Cc1ccc(COc2cc(O)c3c(=O)cc(-c4ccccc4)oc3c2OCCCCN2CCN(C)CC2)cc1 | 3.2 µM | 3.29 µM | 5.09 µM | 2.22 µM |
| CCN(CC)CCCCOc1c(OCc2ccccc2)cc(O)c2c(=O)cc(-c3ccccc3)oc12 | 3.91 µM | 4.88 µM | 1.65 µM | 1.92 µM |
| COc1ccc(-c2cc(=O)c3c(O)cc(OCCCCN4CCN(C)CC4)c(OC)c3o2)cc1 | 2.32 µM | 4.1 µM | 4.2 µM | 3.98 µM |
| COc1c(OCCCCN2CCN(C)CC2)cc(O)c2c(=O)cc(-c3cccc(F)c3)oc12 | 2.09 µM | 4.52 µM | 2.58 µM | 2.89 µM |
